Numbering of substitutions follows the chain as printed.
Columns and labels:
TF‐1/IDH2‐R140Q cells [1] = test: Cell-based inhibition of 2-HG production; conditions: Homo sapiens, 72 h, read-out: IC50, anti-2-HG activity
wild‐type IDH2 = biological target: T1, wild‐type IDH2 (Homo sapiens, UniProt P48735); test: Cellular thermal shift assay in U-87 MG cells; assay type: binding; conditions: 1 h treatment
T1 sequence (P48735 40-452): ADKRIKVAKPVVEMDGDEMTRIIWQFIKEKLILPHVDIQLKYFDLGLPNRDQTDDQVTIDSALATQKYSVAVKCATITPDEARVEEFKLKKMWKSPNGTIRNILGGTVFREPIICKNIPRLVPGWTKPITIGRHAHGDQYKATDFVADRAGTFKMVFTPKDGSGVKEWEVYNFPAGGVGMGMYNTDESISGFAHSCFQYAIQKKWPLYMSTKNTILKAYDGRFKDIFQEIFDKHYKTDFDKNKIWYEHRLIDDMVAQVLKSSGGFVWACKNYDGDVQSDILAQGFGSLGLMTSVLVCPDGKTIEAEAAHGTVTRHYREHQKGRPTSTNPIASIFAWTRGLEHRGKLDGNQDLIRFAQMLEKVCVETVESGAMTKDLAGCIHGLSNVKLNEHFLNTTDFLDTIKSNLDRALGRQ

IDH2‐R140Q‐Q316A = biological target: T2, IDH2‐R140Q‐Q316A (Homo sapiens, UniProt P48735, Q316A/R140Q); test: Cellular thermal shift assay in U-87 MG/IDH2-R140Q-Q316A cells; assay type: binding; conditions: 1 h treatment
T2 sequence (P48735 40-452 R140Q/Q316A): T1 sequence (P48735 40-452) with R101Q, Q277A

IDH2‐R140Q [2] = biological target: T3, IDH2‐R140Q (Homo sapiens, UniProt P48735, R140Q); test: Cell-based enzyme assay, lysates of U-87 MG/IDH2-R140Q cells; assay type: biochemical; conditions: IC50, inhibition of IDH2-R140Q enzymatic activity
T3 sequence (P48735 40-452 R140Q): T1 sequence (P48735 40-452) with R101Q

IDH2‐WT = biological target: T4, IDH2‐WT (Homo sapiens, UniProt P48735); test: Cell-based enzyme assay, lysates of U-87 MG/IDH2-WT cells; assay type: biochemical
T4 sequence (P48735 40-452): T1 sequence (P48735 40-452)

IDH2‐R172K [3] = biological target: T5, IDH2‐R172K (Homo sapiens, UniProt P48735, R172K); test: Cell-based enzyme assay, lysates of U-87 MG/IDH2-R172K cells; assay type: biochemical
T5 sequence (P48735 40-452 R172K): T1 sequence (P48735 40-452) with R133K

U‐87 MG/IDH2‐R140Q cells = test: Cell-based inhibition of 2-HG production; conditions: Homo sapiens, 72 h, read-out: Inhibition of 2-HG production
TF‐1/IDH2‐R140Q cells [4] = test: Cell proliferation assay; assay type: cell-based, human; conditions: 7 d + 7 d without hGM-CSF
IDH2‐R140Q [5] = biological target: T3, IDH2‐R140Q; test: Cellular thermal shift assay in U-87 MG cells; assay type: binding; conditions: 1 h treatment
TF‐1/IDH2‐R172K cells [6] = test: Cell proliferation assay; assay type: cell-based, human; conditions: 7 d + 7 d without hGM-CSF
IDH2‐R172K [7] = biological target: T5, IDH2‐R172K; test: Cellular thermal shift assay in U-87 MG cells; assay type: binding; conditions: 1 h treatment
IDH1‐R132C = IDH1‐R132C (Homo sapiens, UniProt O75874, R132C); test: Cell-based enzyme assay, lysates of U-87 MG/IDH1-R132C cells; assay type: biochemical
IDH1‐R132C, sequence (O75874 whole entry R132C): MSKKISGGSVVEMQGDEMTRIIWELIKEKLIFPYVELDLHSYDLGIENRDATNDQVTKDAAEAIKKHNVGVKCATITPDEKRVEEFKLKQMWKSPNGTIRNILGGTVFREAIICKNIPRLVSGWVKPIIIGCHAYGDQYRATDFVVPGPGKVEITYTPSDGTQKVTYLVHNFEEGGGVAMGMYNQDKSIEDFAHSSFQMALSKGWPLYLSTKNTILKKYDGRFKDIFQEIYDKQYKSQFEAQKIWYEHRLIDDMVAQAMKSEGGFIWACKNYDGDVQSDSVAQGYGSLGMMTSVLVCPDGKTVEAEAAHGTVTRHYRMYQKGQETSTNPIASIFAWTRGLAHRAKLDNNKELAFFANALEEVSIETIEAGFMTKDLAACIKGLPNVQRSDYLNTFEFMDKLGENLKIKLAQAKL

TF‐1/IDH2‐R172K cells [8] = test: Cell-based inhibition of 2-HG production; conditions: Homo sapiens, 72 h, read-out: IC50, anti-2-HG activity
IDH1‐R132H = IDH1‐R132H (Homo sapiens, UniProt O75874, R132H); test: Cell-based enzyme assay, lysates of U-87 MG/IDH1-R132H cells; assay type: biochemical
IDH1‐R132H, sequence (O75874 whole entry R132H): as the sequence (O75874 whole entry R132C) above, with C132H counted along it

IDH1‐WT = IDH1‐WT (Homo sapiens, UniProt O75874); test: Cell-based enzyme assay, lysates of U-87 MG/IDH1-WT cells; assay type: biochemical
IDH1‐WT, sequence (O75874 whole entry): as the sequence (O75874 whole entry R132C) above, with C132R counted along it

TF‐1/IDH2‐R172K cells [9] = test: Erythroid differentiation under EPO, HBG mRNA by qRT-PCR; assay type: cell-based, human; conditions: 7 d + 7 d EPO
TF‐1/IDH2‐R140Q cells [10] = test: Erythroid differentiation under EPO, HBG mRNA by qRT-PCR; assay type: cell-based, human; conditions: 7 d + 7 d EPO
In short: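 TF-1 cells carrying doxycycline-inducible IDH2-R140Q got test compound for 7 d in RPMI-1640, 10% FBS, 2 ng/mL hGM-CSF. GM-CSF was then replaced by EPO (2 IU/mL) for another 7 d with compound present. HBG mRNA was measured in cell pellets by SYBR qRT-PCR, with GAPDH primers also used. Means ± SD of triplicates.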

SMILES: CC(C)(O)CNc1nc(Nc2ccnc(C(F)(F)F)c2)nc(-c2cccc(C(F)(F)F)n2)n1 [AG‐221, enasidenib]
- IC50 (TF‐1/IDH2‐R140Q cells [1]): 24.7 ± 2.3 nM
- Thermal stabilization of wild-type IDH2 (CETSA) (wild‐type IDH2): Neither TQ05310 nor AG‐221 stabilized
- Thermal stabilization in U-87 MG/IDH2-R140Q-Q316A cells (CETSA) (IDH2‐R140Q‐Q316A): lost
- IC50 (IDH2‐R140Q [2]): 229 ± 23.2 nM
- Inhibitory effect on IDH2-WT enzymatic activity (IDH2‐WT): no apparent inhibitory effects
- IC50 (IDH2‐R172K [3]): 625 ± 146 nM
- inhibition at 0.2 µM (U‐87 MG/IDH2‐R140Q cells): 67.3%
- Effect on cell proliferation (MTT) (TF‐1/IDH2‐R140Q cells [4]): did not significantly inhibit proliferation
- Thermal stabilization of IDH2-R140Q (CETSA) (IDH2‐R140Q [5]): apparent thermal‐stabilization effect
- Effect on cell proliferation (MTT) (TF‐1/IDH2‐R172K cells [6]): did not significantly inhibit proliferation
- Thermal stabilization of IDH2-R172K (CETSA) (IDH2‐R172K [7]): weak thermal‐stabilization effect
- Inhibitory effect on IDH1-R132C enzymatic activity (IDH1‐R132C): no apparent inhibitory effects
- IC50 (TF‐1/IDH2‐R172K cells [8]): 732 ± 331 nM
- Inhibitory effect on IDH1-R132H enzymatic activity (IDH1‐R132H): no apparent inhibitory effects
- Inhibitory effect on IDH1-WT enzymatic activity (IDH1‐WT): no apparent inhibitory effects
- Effect on HBG levels (cell differentiation) (TF‐1/IDH2‐R172K cells [9]): increased HBG only in TF‐1/IDH2‐R140Q cells
- Effect on HBG levels (cell differentiation) (TF‐1/IDH2‐R140Q cells [10]): increased HBG

Reference: publication PMC6778631 (Cancer Science, 2019)
